Results: ChEMBL document CHEMBL3351807, “2-Phenoxychromones and prenylflavonoids from Epimedium koreanum and their inhibitory effects on LPS-induced nitric oxide and interleukin-1β production” (J Nat Prod, 2014)
pIC50: −log10 of the molar value.

Legend:
Assay type in all cases: functional, cell-based
RAW264.7 [1] = assay: Inhibition of LPS-induced IL-1beta production in mouse RAW264.7 cells after 24 hrs by ELISA; details: RAW264.7, 24 h
In short: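 RAW 264.7 cells at 2 × 10^6 cells/mL stimulated with 1 μg/mL LPS in presence or absence of compound, 37 °C, 24 h. IL-1β in culture medium quantified by commercial ELISA kit. Remaining-cell viability checked by colorimetric cell counting kit. IC50 as mean of triplicate experiments.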

RAW264.7 [2] = assay: Inhibition of LPS-induced NO production in mouse RAW264.7 cells after 24 hrs by Griess reagent based assay; details: RAW264.7, 24 h
In short: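 RAW 264.7 cells seeded at 2 × 10^6 cells/mL, stimulated with 1 μg/mL LPS with or without compound, 37 °C for 24 h. Supernatant nitrite measured as NO indicator: Griess reagent, room temperature 10 min, absorbance 550 nm against sodium nitrite standard curve. Viability of remaining cells by colorimetric cell counting kit. IC50 as mean of triplicate experiments.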

RAW264.7 [3] = assay: Inhibition of LPS-induced IL-1beta gene expression in mouse RAW264.7 cells at 12.5 to 50 uM after 24 hrs by RT-PCR method
In short: (§1)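 Total RNA isolated with TRIZOL; single-stranded cDNA made from 2 μg total RNA, then PCR for iNOS or IL-1β transcripts. Products run on 1% agarose gels, stained with 5 μg/mL ethidium bromide. Cells LPS-stimulated, compound tested across doses.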

RAW264.7 [4] = assay: Inhibition of LPS-induced iNOS gene expression in mouse RAW264.7 cells at 12.5 to 50 uM after 24 hrs by RT-PCR method; in short: as §1

Row | pIC50 (RAW264.7 [1]) | pIC50 (RAW264.7 [2]) | Structure (SMILES) | inhibition (RAW264.7 [3]) | inhibition (RAW264.7 [4])
1 | < 4.30 | < 4.30 | CC(C)=CCc1c(O)cc(O)c2c(=O)cc(-c3cc(O)c4c(c3)C=CC(C)(C)O4)oc12 |  | 
2 | < 4.30 | < 4.30 | COc1cc(C[C@@]2(O)CO[C@H](c3ccc(O)c(OC)c3)[C@H]2COC(C)=O)ccc1O |  | 
3 | < 4.30 | < 4.30 | CC1(C)C[C@H](O)C[C@@]2(C)OC(=O)C=C12 [LOLIOLIDE] |  | 
4 | < 4.30 | < 4.30 | CC1(C)C=Cc2c(cc(O)c3c(=O)cc(Oc4ccc(O)cc4)oc23)O1 |  | 
5 | 4.73 | 4.80 | COc1ccc2c(c1)c(CC(=O)O)c(C)n2C(=O)c1ccc(Cl)cc1 [INDOMETHACIN] |  | 
6 | 4.54 | 4.56 | COc1ccc(Oc2cc(=O)c3cc(O)c(CC=C(C)C)c(O)c3o2)cc1 |  | 
7 | < 4.30 | < 4.30 | COc1cc2c(cc1OC)-c1c(cc(OC)c(OC)c1OC)CC2 |  | 
8 | < 4.30 | 4.40 | COc1cc([C@H]2OC[C@H]3[C@@H]2CO[C@H]3c2ccc(O)c(OC)c2)ccc1O [PINORESINOL] |  | 
9 | 4.41 | 4.45 | C=CCc1ccc(O)c(-c2cc(CC=C)ccc2O)c1 [MAGNOLOL] |  | 
10 | < 4.30 | 4.41 | CC(=O)/C=C/[C@@]1(O)C(C)=CC(=O)CC1(C)C |  | 
11 | < 4.30 | < 4.30 | COc1cn2c(=O)ccc(O)c2cn1 |  | 
12 | < 4.30 | < 4.30 | CC1(C)C[C@@H](O)C[C@@]2(C)OC(=O)C=C12 [(+)-EPILOLIOLIDE] |  | 
13 | 5.07 | 4.71 | CC(C)=CCc1cc(-c2cc(=O)c3c(O)cc(O)c(CC=C(C)C)c3o2)ccc1O | Dose-dependent effect | Dose-dependent effect
14 | 5.06 | 4.77 | COc1c(O)cc(-c2cc(=O)c3c(O)cc(O)c(CC=C(C)C)c3o2)cc1CC=C(C)C | Dose-dependent effect | Dose-dependent effect
15 | < 4.30 | 4.34 | COc1cc([C@@H]2OC[C@@H]3[C@H]2CO[C@H]3c2cc(OC)c(O)c(OC)c2)cc(OC)c1O |  | 
16 | < 4.30 | 4.31 | COc1cc2ccc3cc(OC)c(OC)c(OC)c3c2cc1OC |  | 

Row | Structure (SMILES) | pIC50 (RAW264.7 [1]) | pIC50 (RAW264.7 [2]) | inhibition (RAW264.7 [3]) | inhibition (RAW264.7 [4])
17 | N=C(N)NN [PIMAGEDINE] |  | 4.67 |  | 
